According to ChEMBL document CHEMBL2057104, “Identification of myricetin and scutellarein as novel chemical inhibitors of the SARS coronavirus helicase, nsP13” (Bioorg Med Chem Lett, 2012):
Calls of active or inactive are those of the source.

Tests used:
Hepacivirus hominis [1] = assay: Inhibition of HCV NS3 helicase ATP hydrolysis activity overexpressed in Escherichia coli BL21(DE3) assessed as inhibition of inorganic phosphate release by AM/MG-based colometric analysis in the presence of M13 ssDNA
[2] = system: Severe acute respiratory syndrome-related coronavirus; assay: Inhibition of SARS coronavirus nsP13 helicase activity expressed in Escherichia coli Rosetta assessed inhibition of DNA unwinding activity at 10 uM by FRET assay
Procedure, shortened: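 FRET dsDNA-unwinding assay using fluorescein/TAMRA-labelled duplex. When nsP13 unwinds the duplex, fluorescein emission is unquenched. Compound was added to the unwinding reaction at 10 µM, and fluorescence was read at 535 nm.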

Hepacivirus hominis [3] = assay: Inhibition of HCV NS3 helicase overexpressed in Escherichia coli BL21(DE3) assessed as inhibition of DNA unwinding activity at 10 uM by FRET assay

Measured: inhibition

COc1c2c(cc3oc(CO[C@@H]4O[C@H](CO)[C@@H](O)[C@H](O)[C@H]4O)cc(=O)c13)O[C@H](C(C)(C)O)C2
inactive: all assays above

C=C1CC[C@@H]2[C@H]([C@H]3[C@H]1CC[C@]3(C)O)C2(C)C
inactive: all assays above

C[C@H]1C(=O)CC[C@@H]2[C@]1(C)CC[C@H]1[C@@]2(C)CC[C@@]2(C)[C@@H]3CC(C)(C)CC[C@]3(C)CC[C@]12C
inactive: all assays above

O=C(/C=C/c1ccccc1)NCCCCNC(=O)c1ccccc1
inactive: all assays above

CC1(C)CC[C@]2(C(=O)O)CC[C@]3(C)C(=CC[C@@H]4[C@@]5(C)CC[C@H](O)C(C)(C)[C@@H]5CC[C@]43C)[C@@H]2C1
inactive: all assays above

O=C(O)c1cc(O)c(O)c(O)c1
inactive: all assays above

CC[C@H](CC[C@@H](C)[C@H]1CC[C@H]2[C@@H]3CC=C4C[C@@H](O)CC[C@]4(C)[C@H]3CC[C@]12C)C(C)C
inactive: all assays above

Cc1cc(=O)c2c(O)c3c(cc2o1)OC(C)(C)[C@@H](O)C3
inactive: all assays above

CC(C)=CCOc1c2occc2cc2ccc(=O)oc12
inactive: all assays above

COc1c2c(cc3oc(C)cc(=O)c13)OC(C(C)(C)O[C@H]1O[C@@H](CO)[C@H](O)[C@@H](O)[C@@H]1O)C2 (some centres undefined)
inactive: all assays above

CC1(C)CC[C@]2(C(=O)O)CC=C3[C@]4(C)CC[C@H]5C(C)(C)[C@@H](O)CC[C@]5(C)[C@H]4CC[C@@]3(C)[C@@H]2C1
inactive: all assays above

O=c1c(O[C@@H]2O[C@H](CO)[C@H](O)[C@H](O)[C@H]2O)c(-c2ccc(O)c(O)c2)oc2cc(O)cc(O)c12
inactive: all assays above

CC(C)=CCC[C@](C)(O[C@@H]1O[C@H](CO[C@@H]2O[C@H](CO)[C@@H](O)[C@H](O)[C@H]2O)[C@@H](O)[C@H](O)[C@H]1O)[C@H]1CC[C@]2(C)[C@@H]1[C@H](O)C[C@@H]1[C@@]3(C)CC[C@H](O[C@@H]4O[C@H](CO)[C@@H](O)[C@H](O)[C@H]4O[C@@H]4O[C@H](CO)[C@@H](O)[C@H](O)[C@H]4O)C(C)(C)[C@@H]3CC[C@]12C
inactive: all assays above

C[C@H]1[C@H](C)CC[C@]2(C)CC[C@]3(C)C(=CC[C@@H]4[C@@]5(C)CC[C@H](O)C(C)(C)[C@@H]5CC[C@]43C)[C@H]12
inactive: all assays above

C[C@@H]1O[C@@H](O[C@H]2[C@H](Oc3cc(O)c4c(c3)O[C@H](c3ccc(O)cc3)CC4=O)O[C@H](CO)[C@@H](O)[C@@H]2O)[C@H](O)[C@H](O)[C@H]1O
inactive: all assays above

Cc1cc(=O)c2c(O)c3c(cc2o1)OC(C)(C)[C@@H](O[C@H]1O[C@@H](CO)[C@H](O)[C@@H](O)[C@@H]1O)C3
inactive: all assays above

C[C@H]1[C@H](C)CC[C@]2(C(=O)O)CC[C@]3(C)C(=CC[C@@H]4[C@@]5(C)CC[C@H](O)C(C)(C)[C@@H]5CC[C@]43C)[C@H]12
inactive: all assays above

COc1ccc(/C=C/C(=O)O[C@H]2[C@@H]3C=CO[C@@H](O[C@@H]4O[C@H](CO)[C@@H](O)[C@H](O)[C@H]4O)[C@@H]3[C@@]3(CO)O[C@@H]23)cc1O
inactive: all assays above

COc1ccc(C(=O)O[C@H]2[C@@H]3C=CO[C@@H](O[C@@H]4O[C@H](CO)[C@@H](O)[C@H](O)[C@H]4O)[C@@H]3[C@@]3(CO)O[C@@H]23)cc1OC
inactive: all assays above

O=c1cc(-c2ccccc2)oc2cc(O)cc(O)c12
inactive: all assays above

O=C(/C=C/c1ccc(O)cc1)c1ccc(O)cc1O
inactive: all assays above

C[C@H]1[C@@H](O)CC[C@@H]2[C@]1(C)CC[C@H]1[C@@]2(C)CC[C@@]2(C)[C@@H]3CC(C)(C)CC[C@]3(C)CC[C@]12C
inactive: all assays above

COc1c(O)cc2oc3cc(O)c(CC=C(C)C)c(O)c3c(=O)c2c1CC=C(C)C
inactive: all assays above

COc1ccc(-c2oc3c(CC=C(C)C)c(O)cc(O)c3c(=O)c2O)cc1
inactive: all assays above

O=c1cc(-c2ccccc2)oc2cc(O)c(O)c(O)c12
inactive: all assays above

O=c1c(O)c(-c2ccc(O)cc2)oc2cc(O)cc(O)c12
inactive: all assays above

CCCCCCCCCCCCC/C=C1/C(=O)O[C@H](C)[C@@H]1O
inactive: all assays above

O=C(/C=C/c1ccccc1)NCCCCNC(=O)Cc1ccc(O)cc1
inactive: all assays above

O=C(/C=C/c1ccccc1)NCCCCNC(=O)c1ccc(O)cc1
inactive: all assays above

C=C(C)C(C)(C)CC[C@@H](C)[C@H]1CC[C@@]2(C)[C@@H]3CC[C@H]4C(C)(C)C(=O)CC[C@]4(C)C3=CC[C@]12C
inactive: all assays above

C/C=C(/C)C(=O)O[C@H]1Cc2c(cc3oc(C)cc(=O)c3c2O)OC1(C)C
inactive: all assays above

C=C[C@]1(C)CC[C@@]2(C)C3=CCC[C@](C)(CO)[C@@H]3CC[C@@H]2C1
inactive: all assays above

COc1ccc(-c2cc(=O)c3c(O)cc(O[C@H]4O[C@@H](CO)[C@H](O)[C@@H](O)[C@@H]4O)cc3o2)cc1O
inactive: all assays above

COc1ccc(C(=O)O[C@H]2[C@@H]3C=CO[C@@H](O[C@@H]4O[C@H](CO)[C@@H](O)[C@H](O)[C@H]4O)[C@@H]3[C@@]3(CO)O[C@@H]23)cc1O
inactive: all assays above

O=c1c(O[C@@H]2O[C@H](CO)[C@@H](O)[C@H](O)[C@H]2O)c(-c2ccc(O)c(O)c2)oc2cc(O)cc(O)c12
inactive: all assays above

COc1cc(/C=C/C(=O)CC(=O)/C=C/c2ccc(O)c(OC)c2)ccc1O
inactive: all assays above

C=C(C)[C@@H](C)CC[C@@H](C)[C@H]1CC[C@@]2(C)[C@@H]3CC[C@H]4C(C)(C)C(=O)CC[C@]4(C)C3=CC[C@]12C
inactive: all assays above

COc1ccc(-c2oc3c(CC=C(C)C)c(O[C@@H]4O[C@H](CO)[C@@H](O)[C@H](O)[C@H]4O)cc(O)c3c(=O)c2O[C@@H]2O[C@@H](C)[C@H](O)[C@@H](O)[C@H]2O)cc1
inactive: all assays above
